Test results published in ChEMBL document CHEMBL1136932, “Discovery, SAR, and pharmacokinetics of a novel 3-hydroxyquinolin-2(1H)-one series of potent D-amino acid oxidase (DAAO) inhibitors” (J Med Chem, 2009).
Each block holds one compound with its values, some of them ahead of it. The source made the active and inactive calls. No cut-off for these calls is given here.

Experiments:
Mus musculus = assay: Elevation of D-serine level in 129/SVEV mouse cerebellum at 10 mg/kg, sc after 4 hrs by LC/MS-MS analysis; type: functional, organism-based; parameters: dose 10 mg/kg
Summary of the method: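 Male rats (1-2 mL/kg) or male mice (10 mL/kg) received compound or vehicle sc in 5% DMSO/5% Cremophor EL/90% saline. At 4 h, cerebella were taken under CO2 anesthesia, homogenized in 3 volumes PBS and extracted with 16 volumes acetonitrile, and the supernatant was dried.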

[1] = Ratio of drug level in brain to plasma in 129/SVEV mouse at 10 mg/kg, sc after 4 hrs; details: read-out: BPR
Brain [2] = assay: Free drug level in 129/SVEV mouse brain at 10 mg/kg, sc after 4 hrs; details: in vivo
D-aspartate oxidase = target: T1, D-aspartate oxidase (Homo sapiens, UniProt Q99489); assay: Inhibition of human recombinant DDO expressed in sf9 insect cells assessed as degradation of D-aspartic acid by fluorescence assay
T1 sequence (Q99489 whole entry): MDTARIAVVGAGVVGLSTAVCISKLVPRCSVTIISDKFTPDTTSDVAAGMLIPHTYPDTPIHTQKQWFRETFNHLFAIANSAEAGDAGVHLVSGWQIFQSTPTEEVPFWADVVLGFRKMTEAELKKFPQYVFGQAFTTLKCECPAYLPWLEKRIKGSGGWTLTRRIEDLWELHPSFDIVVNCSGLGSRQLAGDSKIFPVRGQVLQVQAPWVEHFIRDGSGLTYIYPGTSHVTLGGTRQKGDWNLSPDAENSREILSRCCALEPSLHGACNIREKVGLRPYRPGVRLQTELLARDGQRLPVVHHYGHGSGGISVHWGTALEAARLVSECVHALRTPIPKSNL

[3] = Displacement of [3H]glycine from NMDA receptor at 10 uM
[4] = Dissociation constant, pKa of the compound; type: physicochemical
D-amino-acid oxidase = D-amino-acid oxidase (Rattus norvegicus, UniProt O35078); assay: Inhibition of rat recombinant DAAO expressed in sf9 insect cells assessed as degradation of D-serine by fluorescence assay
[5] = Oral bioavailability in Sprague-Dawley CD rat at 3 mg/kg; type: ADME, organism-based; details: in vivo
[6] = Cmax in Sprague-Dawley CD rat at 3 mg/kg, po; type: ADME, organism-based; parameters: dose 3 mg/kg, route oral; details: in vivo
[7] = Ratio of drug level in brain to plasma in Sprague-Dawley CD rat at 56 mg/kg, sc after 4 hrs; type: ADME, organism-based; parameters: dose 56 mg/kg, route subcutaneous; details: read-out: BPR
[8] = Clearance in Sprague-Dawley CD rat plasma at 3 mg/kg, po and 1 mg/kg, iv; type: ADME, organism-based
[9] = Fraction unbound in Sprague-Dawley CD rat brain at 56 mg/kg, sc after 4 hrs; type: ADME, organism-based; parameters: dose 56 mg/kg, route subcutaneous
Rattus norvegicus = assay: Volume of distribution in Sprague-Dawley CD rat at 3 mg/kg, po and 1 mg/kg, iv; type: ADME, organism-based; details: in vivo
Brain [10] = assay: Free drug level in Sprague-Dawley CD rat brain at 56 mg/kg, sc after 4 hrs; type: ADME, organism-based; parameters: dose 56 mg/kg, route subcutaneous; details: in vivo
[11] = Half life in Sprague-Dawley CD rat at 3 mg/kg, po and 1 mg/kg, iv; type: ADME, organism-based; details: in vivo

Chain of D-amino-acid oxidase (O35078 whole entry): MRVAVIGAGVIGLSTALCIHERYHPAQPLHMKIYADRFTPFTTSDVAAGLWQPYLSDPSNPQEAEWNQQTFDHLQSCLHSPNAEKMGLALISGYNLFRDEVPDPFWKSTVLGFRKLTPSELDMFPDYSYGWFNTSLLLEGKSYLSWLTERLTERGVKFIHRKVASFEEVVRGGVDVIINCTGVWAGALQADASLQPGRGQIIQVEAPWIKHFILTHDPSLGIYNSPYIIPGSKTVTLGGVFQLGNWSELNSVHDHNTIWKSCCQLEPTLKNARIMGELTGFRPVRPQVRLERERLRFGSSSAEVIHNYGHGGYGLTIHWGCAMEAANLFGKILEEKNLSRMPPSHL

IC50 (D-aspartate oxidase): > 43.4 µM
Compound: O=c1[nH]c2c(Cl)cccc2cc1O

IC50 (D-aspartate oxidase): 64 µM | inhibition [3]: < 50%
Compound: O=c1[nH]c2cccc(F)c2cc1O

IC50 (D-aspartate oxidase): 31.6 µM
Compound: Cc1cccc2cc(O)c(=O)[nH]c12

inhibition [3]: < 50%
Compound: O=c1[nH]c2c(F)cccc2cc1O

inhibition [3]: < 50%
Compound: Cc1cccc2[nH]c(=O)c(O)cc12

IC50 (D-aspartate oxidase): > 50 µM
Compound: CCc1cccc2cc(O)c(=O)[nH]c12

bioavailability [5]: 0.9% | Cmax [6]: 5.5 ng/mL | Kp at 4 h [7]: 0.7 | pKa [4]: 8.7 | clearance [8]: 46 mL/min/kg | fraction unbound at 4 h [9]: 0.22 | Vd (Rattus norvegicus): 10.8 L/kg | Kp at 4 h [1]: 2 | Drug uptake (Brain [2]): 15 nM | Drug uptake (Brain [10]): 670 nM | inhibition [3]: 29%
Compound: O=c1[nH]c2ccccc2cc1O

IC50 (D-amino-acid oxidase): 0.04 µM | IC50 (D-aspartate oxidase): 206 µM | inhibition [3]: < 50%
Compound: O=c1[nH]c2cccc(Cl)c2cc1O

bioavailability [5]: 38% | Cmax [6]: 754 ng/mL | clearance [8]: 15 mL/min/kg | Vd (Rattus norvegicus): 1.2 L/kg | IC50 (D-aspartate oxidase): 22.4 µM | inhibition [3]: < 50% | half-life [11]: 5.4 h
Compound: O=c1[nH]c2cc(F)ccc2cc1O

IC50 (D-aspartate oxidase): > 7.64 µM | inhibition [3]: < 50%
Compound: O=c1[nH]c2ncccc2cc1O

IC50 (D-aspartate oxidase): 21.5 µM
Compound: Cc1ccc2cc(O)c(=O)[nH]c2c1

inhibition [3]: < 50%
Compound: CCc1cccc2[nH]c(=O)c(O)cc12

bioavailability [5]: 44% | Cmax [6]: 216 ng/mL | clearance [8]: 72 mL/min/kg | Vd (Rattus norvegicus): 2.3 L/kg | inhibition [3]: < 50% | half-life [11]: 0.9 h
Compound: O=c1[nH]c2ccc(F)cc2cc1O

Further lines, the compound ahead of its results:

Compound: O=c1[nH]c2ncc(F)c(Cl)c2cc1O
Activity (Mus musculus): Active | Kp at 4 h [1]: 0.1 | Drug uptake (Brain [2]): 12 nM

Compound: O=c1[nH]c2cnccc2cc1O
IC50 (D-aspartate oxidase): > 50 µM

Compound: O=c1[nH]c2ccc(Cl)cc2cc1O
IC50 (D-aspartate oxidase): > 50 µM

Compound: O=c1[nH]c2nccnc2cc1O
IC50 (D-aspartate oxidase): > 50 µM

Compound: Oc1noc2cc(Cl)ccc12
pKa [4]: 4

Compound: O=C(O)c1cc2occc2[nH]1
pKa [4]: 4 | IC50 (D-amino-acid oxidase): 0.424 µM | Kp at 4 h [1]: 0.8 | IC50 (D-aspartate oxidase): > 19.5 µM

Compound: Cc1c(O)c(=O)[nH]c2ccccc12
IC50 (D-aspartate oxidase): 32.3 µM

Compound: O=c1[nH]c2cccnc2cc1O
IC50 (D-aspartate oxidase): > 50 µM

Compound: Cc1cc(C(=O)O)n[nH]1
pKa [4]: 4

Compound: O=c1[nH]c2ccncc2cc1O
IC50 (D-aspartate oxidase): > 36 µM
